Screening data from PubChem BioAssay.
An excerpt weighted towards active compounds, which were near 1.6% of everything screened.
SR-BI DiI inh – inhibitors of mouse SR-BI mediated HDL lipid uptake; Q61009; 320,000 compounds, 0.96% hits; inhibition, % at 12.5 µM; AID 488896; ldlA[mSR-BI] CHO cells, DiI-HDL uptake fluorescence, 3 h;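 active means mean replicate inhibition of at least 70% and a set share of replicates each scoring 70 or more; inconclusive means meets just one of the two criteria; inactive means fails both criteria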;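 further: 0% = median of neutral control wells and 100% = median of positive control wells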
Target sequence (Q61009 whole entry, looked up): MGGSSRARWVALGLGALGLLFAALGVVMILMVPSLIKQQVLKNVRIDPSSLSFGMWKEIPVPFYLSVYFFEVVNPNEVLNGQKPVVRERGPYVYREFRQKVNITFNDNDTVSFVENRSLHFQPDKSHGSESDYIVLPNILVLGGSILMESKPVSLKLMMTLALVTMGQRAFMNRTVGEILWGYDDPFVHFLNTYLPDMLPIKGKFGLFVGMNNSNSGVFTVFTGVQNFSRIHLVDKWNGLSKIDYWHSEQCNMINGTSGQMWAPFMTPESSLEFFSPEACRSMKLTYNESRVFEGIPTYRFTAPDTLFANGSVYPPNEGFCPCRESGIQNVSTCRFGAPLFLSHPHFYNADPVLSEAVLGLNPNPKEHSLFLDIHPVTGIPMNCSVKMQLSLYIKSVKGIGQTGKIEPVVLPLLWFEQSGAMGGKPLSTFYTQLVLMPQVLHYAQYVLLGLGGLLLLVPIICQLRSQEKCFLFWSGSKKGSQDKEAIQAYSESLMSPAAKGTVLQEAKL
A1 inh – inhibitors of the anti-apoptotic protein A1, read as caspase activation; caspase activation, % (no concentration beside the values); AID 2462; MEF A1-2A-BIM cells, Caspase-Glo 3/7 luminescence, 3 h; percent of clofoctol response, vehicle zero; 330,000 compounds, 0.066% hits;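 active means over half of replicate activation scores above 10%, or exactly half above 10 with the replicate mean above 10; inconclusive means replicate mean below 10 yet half the replicates above 10; inactive means over half of replicates below 10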
SR-BI DiI-HDL act – SR-BI HDL lipid transfer activation | CHO ldlA[mSR-BI] cells, DiI-HDL uptake fluorescence, 3 h; 100 = double the neutral-control signal | activation, % at 12.5 µM | 320,000 compounds, 0.096% hits | AID 504775;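 active means mean replicate activation of at least 60% and every replicate at or above 60%; inconclusive means mean or all-replicate condition met, but not both; inactive means mean below 60% and not all replicates reaching 60%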;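 further: 0% = median plate neutral-control signal and 100% = twice that signal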
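Test system: SR-BI-overexpressing, LDLR-lacking CHO cells; Also added: labelled HDL, 10 µg/mL; Measured by: bottom-read cell fluorescence after medium removal, ex 550/em 595 nm; Timing: 3 h uptake period with compound, 37 °C; Buffer or medium: F12, 0.5% BSA, 25 mM HEPES; Doses: single compound concentration, delivered by pin transfer.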
H9c2 TAG inh – triacylglycerol accumulation inhibition; H9c2 cells, Nile Red lipid (TAG) fluorescence; cells loaded with 200 µM oleic acid; inhibition, % at 12.5 µM; 230,000 compounds, 0.66% hits; AID 651582;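 active means pattern-corrected inhibition of lipid staining of at least 50% with the nuclear-stain viability signal not falling by more than 50%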;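 further: 0% = DMSO wells and 100% = triacsin C control wells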
Vif inh – blocks HIV Vif function | HEK293T cells, Vif self-association by quenched fluorescence, imaging, 24 h | inhibition, % at 7.49 µM | 340,000 compounds, 0.35% hits | AID 602346; in the data active means inhibition above about 50%, passing the limit was not always enough; inconclusive means no clear call, values can overlap the other calls; inactive means below about 31%
TAG conf – confirmation of triacylglycerol accumulation inhibitors. H9c2 lipid accumulation, Nile Red fluorescence; cells loaded with 200 µM oleic acid. inhibition, % at 12.5 µM. shares compounds with H9c2 TAG inh. 990 compounds, 71% hits. AID 651629;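 active means mean inhibition across replicates of 40% or more; inactive means mean inhibition below 40%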;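 further: plate controls were DMSO only wells for no effect and Triacsin C treated wells for full effect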
* hit, by the source's call.

CCOc1ccc(NC(=O)Cn2nnc(C(=O)NCc3ccc4c(c3)OCO4)c2N)cc1 was read as SR-BI DiI inh -0.7, A1 inh -0.1, SR-BI DiI-HDL act 0.7 and Vif inh -0.3.
For c1cc2c(cc1Oc1nc(N3CCOCC3)nc(N3CCOCC3)n1)OCO2 the results were SR-BI DiI inh -24.1, A1 inh 0.4, SR-BI DiI-HDL act 24.1, H9c2 TAG inh 59.2*, Vif inh 29.5 and TAG conf 28.8.
For O=[N+]([O-])c1cccc(-c2ccc(C(=S)N3CCOCC3)o2)c1 the results were SR-BI DiI inh 59.7, A1 inh -0.4, SR-BI DiI-HDL act -59.7 and Vif inh 5.2.
CCCCCCCCCCCCCCCC(=O)OC(CC(=O)O)C[N+](C)(C)C (configuration not stated) was read as SR-BI DiI inh -12.0, SR-BI DiI-HDL act 12.0, H9c2 TAG inh 5.5 and Vif inh 12.0.
For CC1CCN(CCC(=O)NN)CC1 the results were SR-BI DiI inh -24.1, A1 inh 0.3, SR-BI DiI-HDL act 24.1, H9c2 TAG inh 12.3 and Vif inh 0.8.
`CC(=O)CCC(=O)OCC(=O)c1ccc(C(F)(F)F)cc1` gave SR-BI DiI inh 7.2, A1 inh 0.0, SR-BI DiI-HDL act -7.2, H9c2 TAG inh -3.3 and Vif inh 1.0.
`Cc1ccc(N2C(=O)C3CC(c4ccccc4)=C4C5C=CC(C6C(=O)N(c7ccc(C)cc7C)C(=O)C56)C4C3C2=O)c(C)c1` (configuration not stated) gave SR-BI DiI inh 52.1, A1 inh -0.5, SR-BI DiI-HDL act -52.1, H9c2 TAG inh 51.1*, Vif inh 2.6 and TAG conf 53.2*.
`Cc1cc(NC(=O)CSc2nc(-c3cccs3)nc3ccccc23)no1` gave SR-BI DiI inh 31.6, A1 inh 0.0, SR-BI DiI-HDL act -31.6, H9c2 TAG inh 78.3*, Vif inh 5.3 and TAG conf 72.6*.
COc1ccc(C(=O)Nc2ccc(Cl)cc2C(=O)NCc2ccco2)cc1OC was read as SR-BI DiI inh 18.8, A1 inh 0.5, SR-BI DiI-HDL act -18.8, H9c2 TAG inh 52.0*, Vif inh -7.8 and TAG conf 16.7.
`COc1cc(-c2cc(NC=O)c3ncc(-c4cccc(C(=O)N(C)C)c4)n3c2)cc(OC)c1OC` gave H9c2 TAG inh 58.2*, Vif inh 26.8 and TAG conf 71.6*.
`CN(C)c1ccc2c(c1)Sc1cc(N(C)C)ccc1N2C(=O)c1ccccc1` gave SR-BI DiI inh 11.8, A1 inh 1.8, SR-BI DiI-HDL act -11.8 and Vif inh -0.4.
For Cc1ccc(-n2nc(C)c3c(C)c(CCC(=O)Nc4ccc(CN5CCCC5)cc4)c(C)nc32)cc1 the results were A1 inh 0.6, H9c2 TAG inh 65.1*, Vif inh 13.9 and TAG conf 59.1*.
`N=c1c(C(=O)NCc2ccc(F)cc2)cc2c(=O)n3ccccc3nc2n1CC1CCCO1` (configuration not stated) gave SR-BI DiI inh -7.0, A1 inh 1.0, SR-BI DiI-HDL act 7.0, H9c2 TAG inh 50.9*, Vif inh -14.5 and TAG conf 34.9.
`COCCCNC(=O)CC1C(=O)N(Cc2ccccc2)C(C)c2nc3ccccc3n21` (configuration not stated) gave SR-BI DiI inh -31.3, A1 inh 0.3, SR-BI DiI-HDL act 31.3 and Vif inh -3.5.
For Cc1cc(-n2c(C)cc(C(=O)CSc3nc4ccccc4c(=O)n3Cc3ccco3)c2C)no1 the results were SR-BI DiI inh 15.6, A1 inh 0.0, SR-BI DiI-HDL act -15.6, H9c2 TAG inh 55.3*, Vif inh -6.0 and TAG conf 21.4.
Screening CN(C=O)c1ccc(CSc2ccccc2)cc1 returned SR-BI DiI inh -26.7, SR-BI DiI-HDL act 26.7, H9c2 TAG inh -6.1 and Vif inh -3.9.
For CCCCN(C)C(=O)c1ccc(Nc2nc(C(N)Cc3ccc(C(F)(F)F)cc3)cs2)nc1 (configuration not stated) the results were H9c2 TAG inh 55.8*, Vif inh -4.3 and TAG conf 71.1*.
`Cc1ccc(NC(=O)c2cc(-c3ccc(C)c(C)c3O)n[nH]2)cc1C` gave SR-BI DiI inh 11.1, A1 inh -1.4, SR-BI DiI-HDL act -11.1 and Vif inh -3.1.
`COCCc1nc2ccc(C(=O)N(C)Cc3cccc(-n4nc(C)cc4C)c3)cc2o1` gave SR-BI DiI inh 15.4, A1 inh 1.5, SR-BI DiI-HDL act -15.4, H9c2 TAG inh 16.9 and Vif inh -3.0.
Cc1ccc2[nH]c(-c3ccccc3)cc(=O)c2c1 was read as SR-BI DiI inh -16.6, A1 inh 0.0, SR-BI DiI-HDL act 16.6, H9c2 TAG inh 53.4* and TAG conf 57.9*.
For COc1ccc2nc3cc([N+](=O)[O-])ccc3c(NNc3ccc([N+](=O)[O-])cc3)c2c1 the results were SR-BI DiI inh 121.1*, SR-BI DiI-HDL act -121.1, H9c2 TAG inh 50.5*, Vif inh 66.7* and TAG conf 43.6*.
For O=C(NN1CC(C(=O)OCc2ccc(Cl)cc2Cl)CC1=O)c1ccccc1 (configuration not stated) the results were SR-BI DiI inh 7.9, A1 inh -0.1 and Vif inh -2.9.
CC(C)(C)c1cc(NCc2ccccn2)n2ncc(-c3ccc(Cl)cc3)c2n1 was read as SR-BI DiI inh 37.9, A1 inh -0.6, SR-BI DiI-HDL act -37.9, H9c2 TAG inh 52.0*, Vif inh 13.3 and TAG conf 43.7*.
Screening CCC(=NCCc1c(C)[nH]c2ccc(OC(F)(F)F)cc12)C1=C(O)CC(c2ccccc2)CC1=O (configuration not stated) returned SR-BI DiI inh 44.5, A1 inh 0.9, SR-BI DiI-HDL act -44.5, H9c2 TAG inh 51.2*, Vif inh -1.2 and TAG conf 72.0*.
For CC(=O)c1cccc(NC(=S)NCc2ccccc2)c1 the results were SR-BI DiI inh 3.9, A1 inh 0.4, SR-BI DiI-HDL act -3.9, H9c2 TAG inh -8.0 and Vif inh -7.4.
Screening Cc1ccc(-n2nc(C(=O)NCc3ccc(C)o3)c3c4ccccc4n(C)c3c2=O)cc1 returned SR-BI DiI inh 45.2, A1 inh 1.1, SR-BI DiI-HDL act -45.2, H9c2 TAG inh 52.8*, Vif inh -6.3 and TAG conf 21.4.
`Cc1cc(C)n(-c2nc3c(c(=O)[nH]c(=O)n3C)n2CC(O)COc2ccc(Cl)cc2Cl)n1` (configuration not stated) gave SR-BI DiI inh -0.5, A1 inh 0.1, SR-BI DiI-HDL act 0.5, H9c2 TAG inh 81.9* and TAG conf 74.4*.
For CCCCSc1nc2ccc(Nc3nc(N4CCOCC4)nc(N4CCOCC4)n3)cc2s1 the results were SR-BI DiI inh 25.4, A1 inh 0.2, SR-BI DiI-HDL act -25.4, H9c2 TAG inh 79.9*, Vif inh 6.4 and TAG conf 96.6*.
For Cc1ccc(OCCn2cnc3c2c(=O)n(C)c(=O)n3C)cc1 the results were A1 inh 0.0 and Vif inh -8.4.
